High-throughput results: PubChem, several laboratories
In the library only some 1.8% were active in any assay of this set; here they are far more common.
PHOSPHO1 block: blocks human PHOSPHO1 phosphatase activity. Q8TCT1. recombinant PHOSPHO1, absorbance phosphatase assay. inhibition, % at 13.3 µM. 290,000 tested, 1.1% active. AID 1565; in the data active = inhibition above about 60%
p-CIP stab down: compounds decreasing mouse p/CIP protein stability; 290,000 tested, 0.01% active; F442A p/CIP-EGFP cells, EGFP fluorescence, 16 h; decrease of EGFP signal, % at 10 µM; AID 1984;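 active = EGFP signal decrease of at least 30% at 10 µM or well 3 SD below plate mean, unless failing retest; inactive = the rest, including hits failing retest or dose response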
A3A deaminase: blocks human APOBEC3A ssDNA deamination; inhibition, % at 20 µM; AID 493011; 330,000 tested, 0.41% active; P31941; recombinant A3A, FAM/TAMRA ssDNA deamination fluorescence;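 active = at least 40% inhibition at 20 µM here, with at most 30% in a related deaminase screen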;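 note: plate controls were A3A with DMSO for no effect and wells lacking A3A enzyme for full effect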
Target sequence (P31941 whole entry, looked up): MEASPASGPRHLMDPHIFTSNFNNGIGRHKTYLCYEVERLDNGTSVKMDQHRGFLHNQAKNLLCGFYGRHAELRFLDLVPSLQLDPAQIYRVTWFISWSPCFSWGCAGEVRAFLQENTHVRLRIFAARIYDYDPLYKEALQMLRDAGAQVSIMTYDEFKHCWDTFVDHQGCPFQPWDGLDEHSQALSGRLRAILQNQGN
TbMetRS inhib: blocks T. brucei methionyl-tRNA synthetase activity; inhibition, % at 11.9 µM; purified T. brucei MetRS, ATP depletion, Kinase-Glo luminescence; 360,000 tested, 0.4% active;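 active = inhibition above a per-plate cutoff of the control wells' mean inhibition plus 3 SD, cut at about 5.5% in these data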;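 note: 0% = DMSO wells median and 100% = median of wells with control inhibitor compound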
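Material – parasite MetRS enzyme · Medium – HEPES-MgCl2-KCl buffer plus DTT, spermine, BSA, pyrophosphatase · Reagent – ATP, methionine and E. coli bulk tRNA substrates · Times – 15 min enzyme-compound preincubation, 2 h reaction, 10 min detection, 25 °C · Measured by – luminescence of leftover ATP · Evaluation – percent inhibition relative to median high and low control wells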
A3G deaminase: blocks human APOBEC3G single-stranded DNA deamination; inhibition, % at 20 µM; recombinant A3G, ssDNA deamination FAM/TAMRA fluorescence; 330,000 tested, 0.28% active;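 active = inhibition of at least 40% at 20 µM, with no more than 30% in the related APOBEC3A deaminase screen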;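 note: plate controls were DMSO wells with A3G for no effect and wells lacking A3G enzyme for full effect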
A3G conf: APOBEC3G (human) deaminase inhibition, confirmed; shares compounds with A3G deaminase; recombinant A3G ssDNA deaminase, UDG/FAM-TAMRA fluorescence; inhibition, % at 20 µM; 890 tested, 72% active; AID 493152;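 active = inhibition reaching a set limit in any replicate at 20 µM, the limit being 80% of the first screen's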
UDG A3G counter: E. coli UDG inhibition in APOBEC3G counter-screen; shares compounds with A3G deaminase; UDG counterscreen, FAM/TAMRA oligo fluorescence; inhibition, % at 20 µM; 710 tested, under 10 active; AID 504715;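 active = compounds giving 40% or more inhibition at 20 µM in any one of the three replicates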;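 note: plate controls were DMSO wells with UDG and oligo for no effect and DMSO wells lacking both for full effect; inhibitors lower the FAM signal released by uracil excision and alkaline cleavage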
Target sequence (P12295 whole entry, looked up): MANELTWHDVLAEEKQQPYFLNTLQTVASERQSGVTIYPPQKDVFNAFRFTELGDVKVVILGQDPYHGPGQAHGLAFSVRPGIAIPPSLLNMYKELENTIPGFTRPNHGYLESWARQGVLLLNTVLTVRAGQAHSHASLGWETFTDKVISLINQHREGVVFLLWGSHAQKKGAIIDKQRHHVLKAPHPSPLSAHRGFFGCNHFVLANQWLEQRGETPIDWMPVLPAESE
* hit, by the source's call; . = no result shown.

SMILES | PHOSPHO1 block | p-CIP stab down | A3A deaminase | TbMetRS inhib | A3G deaminase | A3G conf | UDG A3G counter
NNc1cc(C(=O)O)ccc1Cl | -106 | -9 | -3 | 0 | 40* | 20 | -2
Cn1c(=O)cc(Nc2ccccc2)c2c(=O)n(-c3ccccc3)c(=O)n(-c3ccccc3)c21 | 45 | -6 | 6 | 0 | 2 | . | .
O=C(Nc1cc(S(=O)(=O)Nc2ccc(Cl)cc2)ccc1O)c1ccc(S(=O)(=O)N2CCCCCC2)cc1 | 21 | -23 | 0 | -1 | 53* | 44* | 11
O=C(Nc1cc(S(=O)(=O)N2CCOCC2)ccc1N1CCCCC1)c1cc(-c2ccccn2)nc2ccccc12 | -65 | -1 | 4 | -1 | 53* | 58* | -2
CSc1ccccc1CNC(=O)C1(C)CCCN1CC(C)C (stereo not given) | . | . | . | 0 | . | . | .
Cc1cc(NC(=O)COC(=O)c2cc(S(=O)(=O)N(C)C)ccc2Cl)no1 | . | . | -3 | 0 | -8 | . | .
COc1cc(C(=S)N2CCN(C(c3ccccc3)c3ccccc3)CC2)cc(OC)c1O | . | 1 | -5 | -1 | 43* | 18 | 2
Cc1cc(C)c2c(=O)n(CC(=O)Nc3cccc(F)c3)sc2n1 | -49 | -10 | 5 | -1 | 76* | 84* | 1
Cc1nc2ccccc2n1CCOc1ccccc1 | 19 | -30 | 3 | 0 | -3 | . | .
COc1ccc(NC(=O)CN(C)C(=O)CN2C(=O)NC3(CCCC3)C2=O)cc1 | . | . | -3 | -1 | -12 | . | .
CC(C)Cn1nc(C(=O)Nc2nnc(C3CC3)s2)c2ccccc2c1=O | . | . | -4 | -1 | -10 | . | .
COc1ccc(OC)c(S(=O)(=O)N2CCN(c3ccccc3OC)CC2)c1 | 30 | -2 | 2 | 0 | -3 | . | .
CC1CCC2(CC1)NC(=S)N(C(C)(C)C)N2 (stereo not given) | -1 | -9 | 2 | 0 | 51* | 24* | -3
Cc1nn(C(=O)c2cccc([N+](=O)[O-])c2)c(C)c1Cl | . | 8 | -4 | 0 | -10 | . | .
Cc1ccc(CNC(=O)c2ccccc2NC(=O)CSc2nnnn2C)cc1 | 14 | -4 | -1 | 0 | -3 | . | .
COCCN(C(=O)COC(=O)/C(=C/c1ccccc1)NC(C)=O)c1c(N)n(Cc2ccccc2)c(=O)[nH]c1=O | 17 | 4 | 1 | 0 | -5 | . | .
Cc1cc(C)nc(SSc2nc(C)cc(C)n2)n1 | -44 | 1 | -4 | 0 | 57* | 83* | -2
O=C(COc1cccc(C(F)(F)F)c1)NCC(c1ccco1)N1CCCCC1 (stereo not given) | . | . | -2 | 0 | -5 | . | .
Cc1cc(C(=O)OCC(=O)N2CCOCC2)c(C)n1-c1ccccc1 | . | . | -6 | 0 | -7 | . | .
COC(=O)c1ccc(/C=N/Nc2nc(-c3ccc(C)cc3)cs2)cc1 | 1 | -2 | 1 | 0 | 45* | -4 | .
COc1ccc2nc(NC(=S)N(C)C)sc2c1 | 95* | -2 | 2 | 0 | 61* | 69* | -5
CCSC1=NC2(CCCCC2)Nc2sc3c(c21)CCCC3 | 95* | 5 | 1 | -1 | 59* | 39* | .
CN(C(=O)COC(=O)c1ccc2c(c1)OCO2)C1CCCCC1 | . | . | -2 | 0 | -4 | . | .
CN(C)c1ccc(/C=N/n2c(-c3cccnc3)n[nH]c2=S)cc1 | 12 | -13 | -3 | -1 | 45* | 83* | -2
NC(=O)Cn1c(=O)n(C2CCCCC2)c(=O)c2c3c(sc21)CCCCC3 | -3 | -12 | -6 | -1 | -10 | . | .
Cc1cc(C)c2c(=O)n(CC(=O)N3CCC(Cc4ccccc4)CC3)sc2n1 | -28 | -10 | 2 | . | 43* | 58* | .
O=c1c2cc(F)ccc2sn1-c1ccccc1 | . | . | 3 | 0 | 86* | 88* | -3
Cc1nn(C)c2c1NC(=O)CS2 | . | . | . | 0 | . | . | .
O=C(CCNC(=O)c1ccc(Br)cc1)Nc1nccs1 | 28 | -5 | -6 | 3 | -6 | . | .
CCCCC[C@H](C)N1C[C@H](COCc2ccccc2)Oc2cc(N3CCC[C@H]3CO)ccc2S1(=O)=O | . | . | . | 1 | . | . | .
